From ChEMBL document CHEMBL3045405, “Enantioselective oxidative damage of chiral pesticide dichlorprop to maize” (J Agric Food Chem, 2011)

Legend:
[1] = Phytotoxicity against Zea mays (maize) assessed as inhibition of shoot height at 1 mg/L and at 25 degC/20 degC day/night temperature 14 hr photoperiod for 3 days; assay type: organism-based; conditions: in vivo
Summary of the method: (§1)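 Maize seeds were surface-sterilized in 3% H2O2 for 10 min and germinated on moist filter paper at 27 °C in the dark. Seedlings were exposed to (rac)-, (S)- or (R)-DCPP in sterile deionized water (0–1.0 mg L-1), with solutions renewed daily, at 80% relative humidity and repositioned daily. Fresh weight, root length and shoot height were compared with the water control after 3 days.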

[2] = Phytotoxicity against Zea mays (maize) assessed as inhibition of seed germination at 1 mg/L and at 27 degC in the dark for 3 days; conditions: in vivo
[3] = Phytotoxicity against Zea mays (maize) assessed as inhibition of root length at 1 mg/L and at 25 degC/20 degC day/night temperature 14 hr photoperiod for 3 days; assay type: organism-based; conditions: in vivo; summary of the method: as §1
[4] = Phytotoxicity against Zea mays (maize) assessed as inhibition of root length at 0.05 mg/L and at 25 degC/20 degC day/night temperature 14 hr photoperiod for 3 days; assay type: organism-based; conditions: in vivo; summary of the method: as §1
Zea mays [5] = experiment: Induction of POD activity in Zea mays (maize) root at 0.1 mg/L measured after 3 days; assay type: organism-based; conditions: in vivo, 72 h
Summary of the method: (§2)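 Maize roots after 3 days' exposure to DCPP enantiomers (0–1.0 mg L-1, test solutions renewed daily). Fresh roots (1.0 g) homogenized on ice in 0.05 M sodium phosphate buffer pH 7.8 with 1% (w/v) polyvinylpyrrolidone, then centrifuged 10 000 rpm, 10 min, 4 °C. The supernatant was used for enzyme assays, with protein by Bradford (BSA standard). Mean ± SEM of three replicate cultures.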

[6] = Phytotoxicity against Zea mays (maize) assessed as inhibition of fresh weight at 0.02 mg/L and at 25 degC/20 degC day/night temperature 14 hr photoperiod for 3 days; assay type: organism-based; conditions: in vivo; summary of the method: as §1
[7] = Phytotoxicity against Zea mays (maize) assessed as inhibition of fresh weight at 0.5 mg/L and at 25 degC/20 degC day/night temperature 14 hr photoperiod for 3 days; assay type: organism-based; conditions: in vivo; summary of the method: as §1
[8] = Phytotoxicity against Zea mays (maize) assessed as inhibition of shoot height at 0.02 mg/L and at 25 degC/20 degC day/night temperature 14 hr photoperiod for 3 days; assay type: organism-based; conditions: in vivo; summary of the method: as §1
[9] = Phytotoxicity against Zea mays (maize) assessed as inhibition of root length at 0.1 mg/L and at 25 degC/20 degC day/night temperature 14 hr photoperiod for 3 days; assay type: organism-based; conditions: in vivo; summary of the method: as §1
[10] = Phytotoxicity against Zea mays (maize) assessed as inhibition of seed germination at 0.02 mg/L and at 27 degC in the dark for 3 days; conditions: in vivo
[11] = Phytotoxicity against Zea mays (maize) assessed as inhibition of seed germination at 0.1 mg/L and at 27 degC in the dark for 3 days; conditions: in vivo
[12] = Phytotoxicity against Zea mays (maize) assessed as inhibition of shoot height at 0.5 mg/L and at 25 degC/20 degC day/night temperature 14 hr photoperiod for 3 days; assay type: organism-based; conditions: in vivo; summary of the method: as §1
Zea mays [13] = experiment: Induction of hydroxyl radical production in Zea mays (maize) root assessed as PBN adducts formation at 1 mg/L measured after 3 days by EPR analysis; assay type: organism-based; conditions: in vivo, 72 h
Summary of the method: (§3)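 Roots of maize exposed for 3 days were rinsed in ice-cold 0.1 M CaCl2. Under nitrogen, 0.5 g was homogenized with 1.0 mL of fresh 100 mM PBN in DMSO, incubated 37 °C for 15 min, and centrifuged 4500 rpm, 3 min, 4 °C. Signal expressed relative to control.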

[14] = Phytotoxicity against Zea mays (maize) assessed as inhibition of seed germination at 0.05 mg/L and at 27 degC in the dark for 3 days; conditions: in vivo
[15] = Phytotoxicity against Zea mays (maize) assessed as inhibition of fresh weight at 0.05 mg/L and at 25 degC/20 degC day/night temperature 14 hr photoperiod for 3 days; assay type: organism-based; conditions: in vivo; summary of the method: as §1
Zea mays [16] = experiment: Induction of hydroxyl radical production in Zea mays (maize) root assessed as ROS adducts formation at 1 mg/L measured after 3 days by EPR analysis; assay type: organism-based; conditions: in vivo, 72 h; summary of the method: as §3
[17] = Phytotoxicity against Zea mays (maize) assessed as inhibition of seed germination at 0.5 mg/L and at 27 degC in the dark for 3 days; conditions: in vivo
[18] = Phytotoxicity against Zea mays (maize) assessed as inhibition of root length at 0.02 mg/L and at 25 degC/20 degC day/night temperature 14 hr photoperiod for 3 days; assay type: organism-based; conditions: in vivo; summary of the method: as §1
[19] = Phytotoxicity against Zea mays (maize) assessed as inhibition of fresh weight at 0.1 mg/L and at 25 degC/20 degC day/night temperature 14 hr photoperiod for 3 days; assay type: organism-based; conditions: in vivo; summary of the method: as §1
[20] = Phytotoxicity against Zea mays (maize) assessed as inhibition of shoot height at 0.05 mg/L and at 25 degC/20 degC day/night temperature 14 hr photoperiod for 3 days; assay type: organism-based; conditions: in vivo; summary of the method: as §1
Zea mays [21] = experiment: Induction of SOD activity in Zea mays (maize) root at 0.02 mg/L measured after 3 days; assay type: organism-based; conditions: in vivo, 72 h; summary of the method: as §2
[22] = Phytotoxicity against Zea mays (maize) assessed as inhibition of shoot height at 0.1 mg/L and at 25 degC/20 degC day/night temperature 14 hr photoperiod for 3 days; assay type: organism-based; conditions: in vivo; summary of the method: as §1
[23] = Phytotoxicity against Zea mays (maize) assessed as inhibition of fresh weight at 1 mg/L and at 25 degC/20 degC day/night temperature 14 hr photoperiod for 3 days; assay type: organism-based; conditions: in vivo; summary of the method: as §1
[24] = Phytotoxicity against Zea mays (maize) assessed as inhibition of root length at 0.5 mg/L and at 25 degC/20 degC day/night temperature 14 hr photoperiod for 3 days; assay type: organism-based; conditions: in vivo; summary of the method: as §1
Zea mays [25] = experiment: Induction of POD activity in Zea mays (maize) root at 0.05 mg/L measured after 3 days; assay type: organism-based; conditions: in vivo, 72 h; summary of the method: as §2
Zea mays [26] = experiment: Induction of POD activity in Zea mays (maize) root at 0.02 mg/L measured after 3 days; assay type: organism-based; conditions: in vivo, 72 h; summary of the method: as §2

Structure (SMILES)	inhibition at 72 h, 1 mg/L [1]	inhibition at 72 h, 1 mg/L [2]	inhibition at 72 h, 1 mg/L [3]	inhibition at 72 h, 0.05 mg/L [4]	inhibition at 72 h, 0.02 mg/L [6]	inhibition at 72 h, 0.5 mg/L [7]	inhibition at 72 h, 0.02 mg/L [8]	inhibition at 72 h, 0.1 mg/L [9]	inhibition at 72 h, 0.02 mg/L [10]	inhibition at 72 h, 0.1 mg/L [11]	inhibition at 72 h, 0.5 mg/L [12]	Activity (Zea mays [13])	inhibition at 72 h, 0.05 mg/L [14]	inhibition at 72 h, 0.05 mg/L [15]	Activity (Zea mays [16])	inhibition at 72 h, 0.5 mg/L [17]	inhibition at 72 h, 0.02 mg/L [18]	inhibition at 72 h, 0.1 mg/L [19]	inhibition at 72 h, 0.05 mg/L [20]	Activity (Zea mays [21])	further results
C[C@H](Oc1ccc(Cl)cc1Cl)C(=O)O [(S)-DICHLORPROP]	30.6%	21.9%	39.9%	17.3%	2.12%	30.2%	2.06%	22.7%	2.1%	9.67%	15.9%	Toxic	4.75%	2.94%	Toxic	11.4%	11.4%	9.5%	3.12%	Non-toxic	Activity (Zea mays [5]): Toxic; inhibition at 72 h, 0.1 mg/L [22]: 6.28%; inhibition at 72 h, 1 mg/L [23]: 38.1%; inhibition at 72 h, 0.5 mg/L [24]: 34.9%
CC(Oc1ccc(Cl)cc1Cl)C(=O)O (racemic) [RAC-DICHLORPROP]	31.1%	31.7%	40.1%	19.3%	2.75%	31.3%	2.14%	24.5%	3.57%	12.2%	17.6%	Toxic	8.38%	4.28%	Toxic	21.4%	12.7%	10%	4.02%	Non-toxic	Activity (Zea mays [25]): Toxic; inhibition at 72 h, 0.1 mg/L [22]: 7.9%; inhibition at 72 h, 1 mg/L [23]: 39.7%; inhibition at 72 h, 0.5 mg/L [24]: 36.7%
C[C@@H](Oc1ccc(Cl)cc1Cl)C(=O)O [(R)-DICHLORPROP]	36.7%	41.4%	42%	23.5%	5.76%	36.7%	3.52%	26.6%	6.64%	16.1%	20.7%	Toxic	10.7%	14.8%	Toxic	34.9%	14.3%	24.6%	5.27%	Toxic	inhibition at 72 h, 0.1 mg/L [22]: 8.61%; inhibition at 72 h, 1 mg/L [23]: 42.7%; inhibition at 72 h, 0.5 mg/L [24]: 38.4%; Activity (Zea mays [26]): Toxic
